Data from ChEMBL document CHEMBL1123045, “Synthesis of high specific activity [75Br]- and [77Br]bromperidol and tissue distribution studies in the rat” (J Med Chem, 1985).

Experiments:
Rattus norvegicus [1] = experiment: Distribution in rat uterus 15 min after intravenous administration, injected dose/gm; format: ADME, organism-based; details: in vivo, 0.25 h
How it was run: (§1)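 Female Sprague-Dawley rats (300-320 g) under light ether anesthesia received a single injection of [77Br]-labeled tracer (50-100 µCi in 0.1 mL 0.9% NaCl, pH 3) into the femoral vein. Groups of five were decapitated at set times after a cardiac-puncture blood sample. Organs were dissected, blotted and weighed, and counted in a NaI(Tl) well γ-counter. Values are %ID/g against an injectate standard, mean ± SD (n=5).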

Rattus norvegicus [2] = experiment: Distribution in rat kidney, 15 min after intravenous administration, injected dose/gm; format: ADME, organism-based; details: in vivo, 0.25 h
How it was run: (§2)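 [77Br]Bromperidol at high specific activity (50-100 µCi in 0.1 mL 0.9% NaCl, pH 3) given into the femoral vein of 300-320-g female Sprague-Dawley rats under light ether anesthesia. At each time point, groups of five were decapitated after cardiac-puncture blood sampling. Organs were dissected, blotted, weighed and gamma-counted against an injectate standard. Values are % injected dose/g, mean ± SD, n=5.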

Rattus norvegicus [3] = experiment: Distribution in rat uterus 4 hr after intravenous administration, injected dose/gm; format: ADME, organism-based; details: in vivo; how it was run: as §1
Rattus norvegicus [4] = experiment: Distribution in rat kidney, 1 hr after intravenous administration, injected dose/gm; format: ADME, organism-based; details: in vivo; how it was run: as §2
Rattus norvegicus [5] = experiment: Distribution in rat intestine 5 min after intravenous administration, injected dose/gm; format: ADME, organism-based; details: in vivo; how it was run: as §2
Rattus norvegicus [6] = experiment: Distribution in rat pancreas 1 hr after intravenous administration, injected dose/gm; format: ADME, organism-based; details: in vivo; how it was run: as §1
Rattus norvegicus [7] = experiment: Distribution in rat lungs 5 min after intravenous administration, injected dose/gm; format: ADME, organism-based, Lung; details: in vivo; how it was run: as §1
Rattus norvegicus [8] = experiment: Distribution in rat spleen 8 hr after intravenous administration, injected dose/gm; format: ADME, organism-based; details: in vivo; how it was run: as §1
Rattus norvegicus [9] = experiment: Distribution in rat pancreas 15 min after intravenous administration, injected dose/gm; format: ADME, organism-based; details: in vivo, 0.25 h; how it was run: as §1
Rattus norvegicus [10] = experiment: Distribution in rat liver 6 hr after intravenous administration, injected dose/gm; format: ADME, organism-based; details: in vivo; how it was run: as §1
Rattus norvegicus [11] = experiment: Distribution in rat heart 30 min after intravenous administration, injected dose/gm; format: ADME, organism-based; details: in vivo, 0.5 h; how it was run: as §2
Rattus norvegicus [12] = experiment: Distribution in rat lungs 2 hr after intravenous administration, injected dose/gm; format: ADME, organism-based, Lung; details: in vivo; how it was run: as §1
Rattus norvegicus [13] = experiment: Distribution in rat spleen 4 hr after intravenous administration, injected dose/gm; format: ADME, organism-based; details: in vivo; how it was run: as §1
Rattus norvegicus [14] = experiment: Distribution in rat liver 30 min after intravenous administration, injected dose/gm; format: ADME, organism-based; details: in vivo, 0.5 h; how it was run: as §1
Rattus norvegicus [15] = experiment: Distribution in brain of rat, 2 hr after intravenous administered, injected dose/gm; format: ADME, organism-based; details: in vivo; how it was run: as §2
Rattus norvegicus [16] = experiment: Distribution in blood of rat, 2 hr after intravenous administration, injected dose/gm; format: ADME, organism-based; details: in vivo; how it was run: as §2
Rattus norvegicus [17] = experiment: Distribution in rat muscle 1 hr after intravenous administration, injected dose/gm; format: ADME, organism-based, Muscle tissue; details: in vivo; how it was run: as §1
Rattus norvegicus [18] = experiment: Distribution in rat pancreas 30 min after intravenous administration, injected dose/gm; format: ADME, organism-based; details: in vivo, 0.5 h; how it was run: as §1
Rattus norvegicus [19] = experiment: Distribution in rat kidney, 2 hr after intravenous administration, injected dose/gm; format: ADME, organism-based; details: in vivo; how it was run: as §2
Rattus norvegicus [20] = experiment: Distribution in brain of rat, 5 min after intravenous administered, injected dose/gm; format: ADME, organism-based; details: in vivo; how it was run: as §2
Rattus norvegicus [21] = experiment: Distribution in brain of rat, 15 min after intravenous administered, injected dose/gm; format: ADME, organism-based; details: in vivo, 0.25 h; how it was run: as §2
Rattus norvegicus [22] = experiment: Distribution in blood of rat, 4 hr after intravenous administration, injected dose/gm; format: ADME, organism-based; details: in vivo; how it was run: as §2
Rattus norvegicus [23] = experiment: Distribution in rat muscle 15 min after intravenous administration, injected dose/gm; format: ADME, organism-based, Muscle tissue; details: in vivo, 0.25 h; how it was run: as §1
Rattus norvegicus [24] = experiment: Distribution in rat spleen 6 hr after intravenous administration, injected dose/gm; format: ADME, organism-based; details: in vivo; how it was run: as §1
Rattus norvegicus [25] = experiment: Distribution in blood of rat, 8 hr after intravenous administration, injected dose/gm; format: ADME, organism-based; details: in vivo; how it was run: as §2
Rattus norvegicus [26] = experiment: Distribution in rat kidney, 6 hr after intravenous administration, injected dose/gm; format: ADME, organism-based; details: in vivo; how it was run: as §2
Rattus norvegicus [27] = experiment: Distribution in blood of rat, 1 hr after intravenous administration, injected dose/gm; format: ADME, organism-based; details: in vivo; how it was run: as §2
Rattus norvegicus [28] = experiment: Distribution in rat liver 2 hr after intravenous administration, injected dose/gm; format: ADME, organism-based; details: in vivo; how it was run: as §2
Rattus norvegicus [29] = experiment: Distribution in rat fat 8 hr after intravenous administration, injected dose/gm; format: ADME, organism-based, Adipose tissue; details: in vivo; how it was run: as §2
Rattus norvegicus [30] = experiment: Distribution in rat heart 8 hr after intravenous administration, injected dose/gm; format: ADME, organism-based; details: in vivo; how it was run: as §2
Rattus norvegicus [31] = experiment: Distribution in rat liver 15 min after intravenous administration, injected dose/gm; format: ADME, organism-based; details: in vivo, 0.25 h; how it was run: as §2
Rattus norvegicus [32] = experiment: Distribution in rat fat 15 min after intravenous administration, injected dose/gm; format: ADME, organism-based, Adipose tissue; details: in vivo, 0.25 h; how it was run: as §2
Rattus norvegicus [33] = experiment: Distribution in rat skin 6 hr after intravenous administration, injected dose/gm; format: ADME, organism-based; details: in vivo; how it was run: as §1
Rattus norvegicus [34] = experiment: Distribution in rat lungs 1 hr after intravenous administration, injected dose/gm; format: ADME, organism-based, Lung; details: in vivo; how it was run: as §1
Rattus norvegicus [35] = experiment: Distribution in rat spleen 15 min after intravenous administration, injected dose/gm; format: ADME, organism-based; details: in vivo, 0.25 h; how it was run: as §1
Rattus norvegicus [36] = experiment: Distribution in rat muscle 6 hr after intravenous administration, injected dose/gm; format: ADME, organism-based, Muscle tissue; details: in vivo; how it was run: as §1
Rattus norvegicus [37] = experiment: Distribution in rat skin 8 hr after intravenous administration, injected dose/gm; format: ADME, organism-based; details: in vivo; how it was run: as §1
Rattus norvegicus [38] = experiment: Distribution in blood of rat, 6 hr after intravenous administration, injected dose/gm; format: ADME, organism-based; details: in vivo; how it was run: as §2
Rattus norvegicus [39] = experiment: Distribution in blood of rat, 15 min after intravenous administration, injected dose/gm; format: ADME, organism-based; details: in vivo, 0.25 h; how it was run: as §2
Rattus norvegicus [40] = experiment: Distribution in rat intestine 2 hr after intravenous administration, injected dose/gm; format: ADME, organism-based; details: in vivo; how it was run: as §2
Rattus norvegicus [41] = experiment: Distribution in rat intestine 1 hr after intravenous administration, injected dose/gm; format: ADME, organism-based; details: in vivo; how it was run: as §2
Rattus norvegicus [42] = experiment: Distribution in rat muscle 5 min after intravenous administration, injected dose/gm; format: ADME, organism-based, Muscle tissue; details: in vivo; how it was run: as §1
Rattus norvegicus [43] = experiment: Distribution in rat muscle 8 hr after intravenous administration, injected dose/gm; format: ADME, organism-based, Muscle tissue; details: in vivo; how it was run: as §1
Rattus norvegicus [44] = experiment: Distribution in rat lungs 8 hr after intravenous administration, injected dose/gm; format: ADME, organism-based, Lung; details: in vivo; how it was run: as §1
Rattus norvegicus [45] = experiment: Distribution in rat liver 4 hr after intravenous administration, injected dose/gm; format: ADME, organism-based; details: in vivo; how it was run: as §1
Rattus norvegicus [46] = experiment: Distribution in rat pancreas 8 hr after intravenous administration, injected dose/gm; format: ADME, organism-based; details: in vivo; how it was run: as §1
Rattus norvegicus [47] = experiment: Distribution in rat lungs 15 min after intravenous administration, injected dose/gm; format: ADME, organism-based, Lung; details: in vivo, 0.25 h; how it was run: as §1
Rattus norvegicus [48] = experiment: Distribution in rat heart 6 hr after intravenous administration, injected dose/gm; format: ADME, organism-based; details: in vivo; how it was run: as §2
Rattus norvegicus [49] = experiment: Distribution in rat muscle 4 hr after intravenous administration, injected dose/gm; format: ADME, organism-based, Muscle tissue; details: in vivo; how it was run: as §1
Rattus norvegicus [50] = experiment: Distribution in rat intestine 15 min after intravenous administration, injected dose/gm; format: ADME, organism-based; details: in vivo, 0.25 h; how it was run: as §2

- Distribution (Rattus norvegicus [1]): 2.24%
- Distribution (Rattus norvegicus [2]): 4.69%
- Distribution (Rattus norvegicus [3]): 1.07%
- Distribution (Rattus norvegicus [4]): 4.11%
- Distribution (Rattus norvegicus [5]): 0.39%
- Distribution (Rattus norvegicus [6]): 4.23%
- Distribution (Rattus norvegicus [7]): 13.6%
- Distribution (Rattus norvegicus [8]): 1.86%
- Distribution (Rattus norvegicus [9]): 4.72%
- Distribution (Rattus norvegicus [10]): 4.16%
- Distribution (Rattus norvegicus [11]): 1.07%
- Distribution (Rattus norvegicus [12]): 2.1%
- Distribution (Rattus norvegicus [13]): 1.92%
- Distribution (Rattus norvegicus [14]): 2.5%
- Distribution (Rattus norvegicus [15]): 1.85%
- Distribution (Rattus norvegicus [16]): 0.05%
- Distribution (Rattus norvegicus [17]): 0.18%
- Distribution (Rattus norvegicus [18]): 5.2%
- Distribution (Rattus norvegicus [19]): 2.93%
- Distribution (Rattus norvegicus [20]): 2.26%
- Distribution (Rattus norvegicus [21]): 3.04%
- Distribution (Rattus norvegicus [22]): 0.06%
- Distribution (Rattus norvegicus [23]): 0.32%
- Distribution (Rattus norvegicus [24]): 1.76%
- Distribution (Rattus norvegicus [25]): 0.02%
- Distribution (Rattus norvegicus [26]): 1.93%
- Distribution (Rattus norvegicus [27]): 0.06%
- Distribution (Rattus norvegicus [28]): 3.16%
- Distribution (Rattus norvegicus [29]): 0.18%
- Distribution (Rattus norvegicus [30]): 0.3%
- Distribution (Rattus norvegicus [31]): 2.19%
- Distribution (Rattus norvegicus [32]): 0.16%
- Distribution (Rattus norvegicus [33]): 0.14%
- Distribution (Rattus norvegicus [34]): 4.19%
- Distribution (Rattus norvegicus [35]): 3.29%
- Distribution (Rattus norvegicus [36]): 0.13%
- Distribution (Rattus norvegicus [37]): 0.14%
- Distribution (Rattus norvegicus [38]): 0.03%
- Distribution (Rattus norvegicus [39]): 0.11%
- Distribution (Rattus norvegicus [40]): 0.82%
- Distribution (Rattus norvegicus [41]): 0.89%
- Distribution (Rattus norvegicus [42]): 0.32%
- Distribution (Rattus norvegicus [43]): 0.1%
- Distribution (Rattus norvegicus [44]): 1.14%
- Distribution (Rattus norvegicus [45]): 4.08%
- Distribution (Rattus norvegicus [46]): 2.05%
- Distribution (Rattus norvegicus [47]): 6.29%
- Distribution (Rattus norvegicus [48]): 0.39%
- Distribution (Rattus norvegicus [49]): 0.12%
- Distribution (Rattus norvegicus [50]): 0.91%
SMILES: O=C(CCCN1CCC(O)(c2ccc(Br)cc2)CC1)c1ccc(F)cc1 [BROMPERIDOL]
